Results: ChEMBL document CHEMBL1125245, “Quinolone antibacterials: preparation and activity of bridged bicyclic analogues of the C7-piperazine” (J Med Chem, 1991)

Legend:
Escherichia coli [1] = assay: In vivo protection against gram-negative Escherichia coli vogel in mouse after subcutaneous administration; settings: sc, read-out: PD50
[2] = Compound evaluated in vitro against five gram-negative bacterial strains and geometric means of the minimum inhibitory concentrations (MIC) reported.; assay type: functional; design: unit not given here
Procedure, shortened: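 Geometric mean MIC across five Gram-negative strains (E. coli H560, E. coli Vogel, Enterobacter cloacae MA 2646, Klebsiella pneumoniae MGH-2, Proteus rettgeri M1771). Mean taken as antilog of the averaged log MIC values.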

Escherichia coli [3] = assay: In vivo protection against gram-negative Escherichia coli vogel in mouse after oral administration.; settings: read-out: PD50
DNA gyrase = DNA gyrase (Escherichia coli, UniProt P0AES4+P0AES6); assay: Compound evaluated in vitro for the ability to inhibit gyrase.; assay type: protein-complex assay; settings: read-out: I50 (converted)
Procedure, shortened: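 DNA gyrase isolated from Escherichia coli H560 cells; inhibition given as I50.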

[4] = Compound evaluated in vitro against five gram-positive bacterial strains and geometric means of the minimum inhibitory concentrations (MIC) reported.; assay type: functional; design: unit not given here
Procedure, shortened: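 Geometric mean MIC across five Gram-positive strains, taken as antilog of the averaged log MIC values.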

Streptococcus pneumoniae [5] = assay: In vivo protection against gram-positive Streptococcus pneumonia (SV-1) in mouse after oral administration.; assay type: functional; settings: read-out: PD50
Streptococcus pneumoniae [6] = assay: In vivo protection against gram-positive Streptococcus pneumonia (SV-1) in mouse after subcutaneous administration; assay type: functional; settings: sc, read-out: PD50

| Compound | ED50 (Escherichia coli [1]) | MIC [2] | ED50 (Escherichia coli [3]) | IC50 (DNA gyrase) | MIC [4] | ED50 (Streptococcus pneumoniae [5]) | ED50 (Streptococcus pneumoniae [6]) |
| --- | --- | --- | --- | --- | --- | --- | --- |
| NC1CCN(c2nc3c(cc2F)c(=O)c(C(=O)O)cn3C2CC2)CC1 | 0.8 mg/kg | 0.11 | 4.6 mg/kg | 8.66 µM | 0.23 |  |  |
| O=C(O)c1cn(C2CC2)c2c(F)c(N3CCNCC3)c(F)cc2c1=O | 0.3 mg/kg | 0.04 | 0.5 mg/kg |  | 0.4 | 59 mg/kg | 29 mg/kg |
| O=C(O)c1cn(C2CC2)c2nc(N3CCN4CCC3C4)c(F)cc2c1=O (stereo not given) | 0.3 mg/kg | 0.11 | 0.5 mg/kg | 38.5 µM | 0.46 | 32 mg/kg | 20 mg/kg |
| CCN[C@H]1C[C@H]2CC[C@@H](C1)N2c1nc2c(cc1F)c(=O)c(C(=O)O)cn2C1CC1 | 2.8 mg/kg | 0.46 | 2.8 mg/kg | 15.7 µM | 0.26 | 23 mg/kg | 16 mg/kg |
| O=C(O)c1cn(C2CC2)c2c(F)c(N3CC4CCC3CN4)c(F)cc2c1=O (stereo not given) | 1.3 mg/kg | 0.09 | 2.9 mg/kg | 16.8 µM | 0.3 |  |  |
| O=C(O)c1cn(C2CC2)c2cc(N3CC4CCCC3CN4)c(F)cc2c1=O (stereo not given) | 1.6 mg/kg | 0.08 | 5.7 mg/kg | 4.85 µM | 0.06 | > 100 mg/kg | 6.6 mg/kg |
| Nc1c(F)c(N2C[C@H]3CC2CN3)c(F)c2c1c(=O)c(C(=O)O)cn2C1CC1 | 1 mg/kg | 0.04 | 5 mg/kg | 36.7 µM | 0.09 | > 100 mg/kg | 13 mg/kg |
| Nc1c(F)c(N2CC3CCC2CN3)c(F)c2c1c(=O)c(C(=O)O)cn2C1CC1 (stereo not given) | 0.7 mg/kg | 0.06 | 3.6 mg/kg | 14.1 µM | 0.06 |  |  |
| CCN[C@@H]1C[C@H]2CC[C@@H](C1)N2c1cc2c(cc1F)c(=O)c(C(=O)O)cn2C1CC1 | 2.3 mg/kg | 0.8 | 5.7 mg/kg | 15.8 µM | 0.26 | 35 mg/kg | 23 mg/kg |
| Nc1c(F)c(N2CC3CCCC2CN3)c(F)c2c1c(=O)c(C(=O)O)cn2C1CC1 (stereo not given) | 0.7 mg/kg | 0.04 | 4.8 mg/kg | 2.23 µM | 0.03 | 35 mg/kg | 6.3 mg/kg |
| CCN[C@H]1C[C@H]2CC[C@@H](C1)N2c1c(F)cc2c(=O)c(C(=O)O)cn(C3CC3)c2c1F | 6.5 mg/kg | 0.6 | > 12.5 mg/kg | 15.1 µM | 0.46 |  |  |
| O=C(O)c1cn(C2CC2)c2nc(N3C[C@H]4CC3CN4)c(F)cc2c1=O | 37 mg/kg | 0.08 | 53 mg/kg | 18.3 µM | 0.46 |  |  |
| CN1CC2CCC1CN2c1nc2c(cc1F)c(=O)c(C(=O)O)cn2C1CC1 (stereo not given) | 1.1 mg/kg | 0.1 | 1.4 mg/kg | 14.8 µM | 0.26 |  |  |
| O=C(O)c1cn(C2CC2)c2c(F)c(N3C[C@H]4CC3CN4)c(F)cc2c1=O | 0.4 mg/kg | 0.07 | 1.7 mg/kg | 7.75 µM | 0.53 | > 100 mg/kg | 18.5 mg/kg |
| O=C(O)c1cn(C2CC2)c2cc(N3C[C@H]4CC3CN4)c(F)cc2c1=O | 0.6 mg/kg | 0.1 | 5.5 mg/kg | 8.15 µM | 0.79 | > 100 mg/kg | 51 mg/kg |
| CCN[C@@H]1C[C@H]2CC[C@@H](C1)N2c1c(F)cc2c(=O)c(C(=O)O)cn(C3CC3)c2c1F | 3 mg/kg | 0.61 | 5.8 mg/kg | 9.1 µM | 0.17 |  |  |
| O=C(O)c1cn(C2CC2)c2cc(N3CC4CCC3CN4)c(F)cc2c1=O (stereo not given) | 0.7 mg/kg | 0.08 | 5.5 mg/kg | 4.2 µM | 0.1 | > 100 mg/kg | 24 mg/kg |
| Nc1c(F)c(N2CCNCC2)c(F)c2c1c(=O)c(C(=O)O)cn2C1CC1 | 0.2 mg/kg | 0.02 | 0.8 mg/kg |  | 0.05 | 31 mg/kg | 23 mg/kg |
| NC1CCN(c2c(F)cc3c(=O)c(C(=O)O)cn(C4CC4)c3c2F)CC1 | 1.4 mg/kg | 0.2 | 4.7 mg/kg | < 1.38 µM | 0.08 |  |  |
| O=C(O)c1cn(C2CC2)c2cc(N3CCN4CCC3C4)c(F)cc2c1=O (stereo not given) | 0.3 mg/kg | 0.03 | 1 mg/kg | 8.39 µM | 0.09 | 35 mg/kg | 11 mg/kg |

| Compound | ED50 (Escherichia coli [1]) | MIC [2] | ED50 (Escherichia coli [3]) | IC50 (DNA gyrase) | MIC [4] | ED50 (Streptococcus pneumoniae [5]) | ED50 (Streptococcus pneumoniae [6]) |
| --- | --- | --- | --- | --- | --- | --- | --- |
| O=C(O)c1cn(C2CC2)c2nc(N3CC4CCC3CN4)c(F)cc2c1=O (stereo not given) | 0.7 mg/kg | 0.13 | 1.7 mg/kg | 17.6 µM | 0.11 | > 100 mg/kg | 15.1 mg/kg |
| CCN[C@@H]1C[C@H]2CC[C@@H](C1)N2c1nc2c(cc1F)c(=O)c(C(=O)O)cn2C1CC1 | 9.1 mg/kg | 0.6 | 21 mg/kg | 15.7 µM | 0.53 |  |  |
| O=C(O)c1cn(C2CC2)c2c(F)c(N3CC4CCCC3CN4)c(F)cc2c1=O (stereo not given) | 1.1 mg/kg | 0.15 | 2.9 mg/kg | 7.45 µM | 0.15 | 48.5 mg/kg | 11.9 mg/kg |
| N[C@H]1C[C@H]2CC[C@@H](C1)N2c1c(F)cc2c(=O)c(C(=O)O)cn(C3CC3)c2c1F | 0.75 mg/kg | 0.05 | 1.8 mg/kg | 9.76 µM | 0.03 | 8.5 mg/kg | 3.1 mg/kg |
| N[C@H]1C[C@H]2CC[C@@H](C1)N2c1cc2c(cc1F)c(=O)c(C(=O)O)cn2C1CC1 | 2 mg/kg | 0.15 | 9.5 mg/kg | 8.08 µM | 0.23 |  |  |
| CN1CC2CCC1CN2c1c(F)cc2c(=O)c(C(=O)O)cn(C3CC3)c2c1F (stereo not given) | < 1.6 mg/kg | 0.13 | < 1.6 mg/kg | 16.2 µM | 0.15 |  |  |
| NC1CCN(c2cc3c(cc2F)c(=O)c(C(=O)O)cn3C2CC2)CC1 | 1.4 mg/kg | 0.17 | 15 mg/kg | 2.32 µM | 0.17 |  |  |
| Nc1c(F)c(N2CCN3CCC2C3)c(F)c2c1c(=O)c(C(=O)O)cn2C1CC1 (stereo not given) | 0.2 mg/kg | 0.03 | 0.6 mg/kg | 14.1 µM | 0.08 |  |  |
| O=C(O)c1cn(C2CC2)c2c(F)c(N3CCN4CCC3C4)c(F)cc2c1=O (stereo not given) | 0.2 mg/kg | 0.04 | 0.5 mg/kg | 7.73 µM | 0.15 | 32 mg/kg | 11 mg/kg |
| Cl.O=C(O)c1cn(C2CC2)c2nc(N3C[C@@H]4CC3CN4)c(F)cc2c1=O | 1.6 mg/kg | 0.03 | 2.2 mg/kg |  | 0.26 |  |  |
| Br.O=C(O)c1cn(C2CC2)c2cc(N3C[C@@H]4CC3CN4)c(F)cc2c1=O | 0.2 mg/kg | 0.04 | 1.9 mg/kg | 4.48 µM | 0.3 | > 100 mg/kg | 12.5 mg/kg |
| CN1CC2C[C@@H]1CN2c1c(F)cc2c(=O)c(C(=O)O)cn(C3CC3)c2c1F.Cl | 0.5 mg/kg | 0.09 | 0.9 mg/kg | 7.28 µM | 0.17 | 13 mg/kg | 14 mg/kg |
| Cl.N[C@@H]1C[C@H]2CC[C@@H](C1)N2c1nc2c(cc1F)c(=O)c(C(=O)O)cn2C1CC1 | 1.1 mg/kg | 0.25 | 2.1 mg/kg | 42.8 µM | 0.46 | 29 mg/kg | 21 mg/kg |
| Cl.N[C@H]1C[C@H]2CC[C@@H](C1)N2c1nc2c(cc1F)c(=O)c(C(=O)O)cn2C1CC1 | 6 mg/kg | 0.79 | 71 mg/kg | 18.3 µM | 0.4 |  |  |
| Cl.O=C(O)c1cn(C2CC2)c2nc(N3CC4CCCC3CN4)c(F)cc2c1=O (stereo not given) | 0.8 mg/kg | 0.08 | 2.3 mg/kg | 7.34 µM | 0.09 | 25 mg/kg | 18 mg/kg |
| Cl.N[C@@H]1C[C@H]2CC[C@@H](C1)N2c1c(F)cc2c(=O)c(C(=O)O)cn(C3CC3)c2c1F | 4 mg/kg | 0.26 | 21 mg/kg | 8.92 µM | 0.11 |  |  |
| CCN[C@H]1C[C@H]2CC[C@@H](C1)N2c1cc2c(cc1F)c(=O)c(C(=O)O)cn2C1CC1.F |  | 2.76 |  | 41.7 µM | 1.81 |  |  |
| Br.Nc1c(F)c(N2C[C@@H]3CC2CN3)c(F)c2c1c(=O)c(C(=O)O)cn2C1CC1 | 1.1 mg/kg | 0.07 | 6.1 mg/kg |  | 0.25 |  |  |
| O=C(O)c1cn(C2CC2)c2nc(N3CCNCC3)c(F)cc2c1=O | 0.4 mg/kg | 0.06 | 0.7 mg/kg | 150 µM | 1.21 |  |  |
| O=C(O)c1cn(C2CC2)c2cc(N3CCNCC3)c(F)cc2c1=O [CIPROFLOXACIN] | 0.3 mg/kg | 0.06 | 1.2 mg/kg |  | 0.91 | > 100 mg/kg | 29 mg/kg |
